Results published in ChEMBL document CHEMBL3596154, “Discovery of biaryl carboxylamides as potent RORγ inverse agonists” (Bioorg Med Chem Lett, 2015).

Key:
[1] = Clearance in human hepatocytes relative to hepatic blood flow; assay type: ADME, cell-based, Liver, Hepatocyte; conditions: read-out: CLH
[2] = Clearance in rat hepatocytes relative to hepatic blood flow; assay type: ADME, cell-based, Liver, Hepatocyte; conditions: read-out: CLH
[3] = target: T1, Nuclear receptor ROR-alpha (Homo sapiens, UniProt P35398); experiment: Inverse agonist activity at Gal4 DNA binding domain-tagged human RORalpha expressed in HEK293T cells assessed as effect on receptor-mediated transcriptional activity by luciferase reporter gene assay; assay type: cell-based, HEK-293T
T1 sequence (P35398 whole entry): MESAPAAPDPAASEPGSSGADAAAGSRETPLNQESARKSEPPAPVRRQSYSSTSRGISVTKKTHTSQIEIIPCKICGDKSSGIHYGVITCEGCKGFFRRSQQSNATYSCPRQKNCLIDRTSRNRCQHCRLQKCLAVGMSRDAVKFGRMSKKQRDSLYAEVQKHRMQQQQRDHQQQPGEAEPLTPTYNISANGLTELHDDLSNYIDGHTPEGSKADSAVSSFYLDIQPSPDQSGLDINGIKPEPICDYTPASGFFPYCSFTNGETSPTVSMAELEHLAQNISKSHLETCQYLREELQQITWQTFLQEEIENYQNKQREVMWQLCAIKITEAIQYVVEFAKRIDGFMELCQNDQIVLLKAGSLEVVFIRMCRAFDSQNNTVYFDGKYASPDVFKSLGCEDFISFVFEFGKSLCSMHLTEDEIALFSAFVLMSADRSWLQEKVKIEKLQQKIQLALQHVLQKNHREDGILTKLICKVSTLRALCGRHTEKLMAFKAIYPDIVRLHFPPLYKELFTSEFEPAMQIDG
How it was run: (§1)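 Gal4 reporter assay in 293T cells with the same format as the RORγ Gal4 assay, using Gal4DBD:RORαLBD or Gal4DBD:RORβLBD constructs. Transfection, then compound treatment, then lysis and dual-flash luciferase luminescence. Activity measured in dose-response.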

[4] = target: T2, Nuclear receptor ROR-beta (Homo sapiens, UniProt Q92753); experiment: Inverse agonist activity at Gal4 DNA binding domain-tagged human RORbeta expressed in HEK293T cells assessed as effect on receptor-mediated transcriptional activity by luciferase reporter gene assay; assay type: cell-based, HEK-293T; how it was run: as §1
T2 sequence (Q92753 whole entry): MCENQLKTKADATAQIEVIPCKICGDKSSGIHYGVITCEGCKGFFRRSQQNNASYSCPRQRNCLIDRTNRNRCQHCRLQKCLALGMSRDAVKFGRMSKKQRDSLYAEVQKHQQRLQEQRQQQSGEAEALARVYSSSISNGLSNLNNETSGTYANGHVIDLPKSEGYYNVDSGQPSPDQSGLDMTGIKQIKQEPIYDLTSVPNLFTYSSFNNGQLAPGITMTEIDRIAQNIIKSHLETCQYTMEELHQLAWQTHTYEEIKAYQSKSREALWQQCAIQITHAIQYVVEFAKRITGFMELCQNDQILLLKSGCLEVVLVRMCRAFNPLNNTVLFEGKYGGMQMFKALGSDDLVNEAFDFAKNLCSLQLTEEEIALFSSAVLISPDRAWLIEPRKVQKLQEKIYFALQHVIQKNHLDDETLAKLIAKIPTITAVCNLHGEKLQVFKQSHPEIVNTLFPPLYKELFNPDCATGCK

[5] = target: T3, Nuclear receptor subfamily 1 group I member 2 (Homo sapiens, UniProt O75469); experiment: Antagonist activity at Gal4 DNA binding domain-tagged human PXR ligand binding domain expressed in HEK293 cells assessed as inhibition of receptor-mediated transcriptional activity by luciferase reporter gene assay; assay type: cell-based
T3 sequence (O75469 whole entry): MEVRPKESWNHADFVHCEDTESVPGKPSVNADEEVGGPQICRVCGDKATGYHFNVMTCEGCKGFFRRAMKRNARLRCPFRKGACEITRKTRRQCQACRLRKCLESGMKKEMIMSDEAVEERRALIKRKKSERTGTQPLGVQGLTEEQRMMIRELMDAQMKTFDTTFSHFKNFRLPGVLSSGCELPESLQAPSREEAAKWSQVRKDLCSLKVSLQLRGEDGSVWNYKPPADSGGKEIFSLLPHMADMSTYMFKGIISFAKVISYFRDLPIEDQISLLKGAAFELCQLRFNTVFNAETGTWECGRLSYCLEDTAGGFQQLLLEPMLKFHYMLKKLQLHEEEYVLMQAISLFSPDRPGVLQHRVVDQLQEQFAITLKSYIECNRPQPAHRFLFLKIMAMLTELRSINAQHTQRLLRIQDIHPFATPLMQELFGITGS
How it was run: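 Screened by ChemPartner in HEK293 cells transiently co-transfected with a Gal4DBD-human NR LBD construct and a UAS-Luc reporter. Run in antagonist mode, read as % inhibition at a single concentration. Commercial reference compounds were run alongside in the same assay.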

[6] = target: T3, Nuclear receptor subfamily 1 group I member 2; experiment: Agonist activity at Gal4 DNA binding domain-tagged human PXR ligand binding domain expressed in HEK293 cells assessed as activation of receptor-mediated transcriptional activity by luciferase reporter gene assay; assay type: cell-based
How it was run: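 Screened by ChemPartner as a cell-based transient co-transfection reporter assay in HEK293 cells, using a Gal4DBD-human NR LBD construct with UAS-Luc. Run in agonist mode, read as % activation at a single concentration. Commercial reference compounds were profiled in the same assay for validation.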

[7] = Half life in rat at 2 mg/kg, iv; assay type: ADME, organism-based; conditions: in vivo
How it was run: (§2)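 Rats dosed at 2.0 mg/kg intravenously in SPEW vehicle. Plasma exposure profiled for T1/2 and Cmax.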

[8] = AUC (infinity) in rat at 2 mg/kg, iv; assay type: ADME, organism-based; set-up: dose 2 mg/kg, time infinity, route intravenous; conditions: in vivo
How it was run: (§3)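 Rat PK; iv dosing at 2.0 mg/Kg in SPEW vehicle, oral dosing at 10 mg/Kg in 0.1% CMC-0.2%Tween; AUCinf reported in ng*hr/mL.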

[9] = AUC (infinity) in rat at 10 mg/kg, po; assay type: ADME, organism-based; set-up: dose 10 mg/kg, route oral, time infinity; conditions: in vivo; how it was run: as §3
[10] = Cmax in rat at 2 mg/kg, iv; assay type: ADME, organism-based; set-up: dose 2 mg/kg, route intravenous; conditions: in vivo; how it was run: as §2
[11] = Cmax in rat at 10 mg/kg, po; assay type: ADME, organism-based; set-up: dose 10 mg/kg, route oral; conditions: in vivo
Rattus norvegicus = experiment: Clearance in rat at 2 mg/kg, iv relative to hepatic blood flow; assay type: ADME, organism-based, Liver; conditions: in vivo
How it was run: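 Rats given 2.0 mg/kg iv in SPEW vehicle. Clearance is expressed as % of hepatic blood flow (%Qh).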

[12] = Oral bioavailability in rat at 10 mg/kg; assay type: ADME, organism-based; conditions: in vivo

[2H]C([2H])([2H])N(C(=O)c1c(F)cccc1Cl)c1ccc(-c2cc(C(N)=O)ccc2Cl)cc1OCC(F)(F)F showed a hepatic extraction ratio [1] of 0.51, a hepatic extraction ratio [2] of 0.65 and an EC50 [3] of 8.36 µM. For the same compound, the EC50 [4] was 1.93 µM, the “inhibition (INH)” value [5] was under 50% and the Activity [6] was under 50%. For the same compound, the half-life [7] was 9.6 h, the AUC(0-inf) [8] was 1540 ng·h/mL and the AUC(0-inf) [9] was 3130 ng·h/mL. The Cmax [10] was 2740 ng/mL, the Cmax [11] was 1210 ng/mL and the CLH (Rattus norvegicus) was 40%. The bioavailability [12] was 41%.
